ABCG2 inh = blocks JC-1 efflux by human ABCG2 transporter | Q9UNQ0 | AID 1325 | IgMXP3 cells, flow cytometry | hit rate 0.1% among 190,000 | inhibition, % at 6.6 µM;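 active = inhibition above 80%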;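 also: 0% = DMSO and 100% = nicardipine control wells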
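Test system: ABCG2 IgMXP3 and barcoded ABCB1 CCRF-Adr cell mix; Schedule: cells with compound and JC-1, 10 min at 25 °C, rotating, no wash; Technique: flow cytometry of retained JC-1 fluorescence; Measure: % inhibition of efflux relative to nicardipine and DMSO; Controls: nicardipine high and DMSO low controls.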
ABCB1 block = inhibitors of human ABCB1 transporter, ABCG2 counter-screen. inhibition, % at 6.6 µM. AID 1326. CCRF-Adr cells, JC-1 efflux, flow cytometry. P08183. hit rate 0.067% among 190,000; in the data active = inhibition above about 40%;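 also: 0% = vehicle and 100% = reference inhibitor; higher value means more JC-1 retained so stronger ABCB1 efflux block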
WT yeast gro inh = growth inhibition of WT yeast, mitochondrial fusion screen; hit rate 2.1% among 190,000; mitochondrial fusion phenotypic screen, WT strain; AID 1362; inhibition, % at 10 µM; in the data active = inhibition above about 58%; tested in S. cerevisiae
RAM network inh = inhibitors of the yeast RAM network. S. cerevisiae dse1pr::URA3 reporter, 5-FOA growth OD615, 2 d; analog-sensitive cbk1-as2 kinase mutant strain. inhibition, % at 50 µM. hit rate 1.8% among 190,000. AID 868;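 active = inhibition above a set limit, 3 SD over mean compound inhibition, cut at about 8.4% in these data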;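 also: 0% = DMSO-only wells with no growth and 100% = 10 µM 1-NA-PP1 full growth; inhibition rescues growth on 5-FOA so higher OD means more RAM inhibition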
L major viab = reduces viability of Leishmania major promastigotes | inhibition, % at 10 µM | resazurin fluorescence viability | hit rate 9% among 200,000; in the data active = inhibition above about 50%;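 also: promastigotes grown with compound for 44 hours at 28 °C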
Lmaj promast 1uM = L. major promastigote growth inhibition, 1 uM repeat; shares compounds with L major viab; resazurin fluorescence, 48 h; inhibition, % at 1 µM; hit rate 13% among 1,100;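 active = inhibition above about 50% in both repeat tests, limit read from the data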
* hit, by the source's call; ? = inconclusive; / = no result given. Most compounds without a hit are left out; they make up all but 12% or so of the library.

SMILES	ABCG2 inh	ABCB1 block	WT yeast gro inh	RAM network inh	L major viab	Lmaj promast 1uM
N#CC(c1ccc(Cl)cc1)c1ccc2c(C(F)(F)F)cc(C(F)(F)F)nc2n1 (stereo not drawn)	8	0	85*	1	100*	56*
CCCc1cc(=O)oc2c(CN3CCCC3)c(O)ccc12	1	0	-3	2	0	/
COC(=O)c1oc2ccccc2c1NC(=O)/C=C/C(=O)O	0	0	-17	-1	-10	/
CCC1CCCCN1C(=O)CSc1nnc(-c2cccs2)o1 (stereo not drawn)	31	1	-10	1	-5	/
CNC(=O)/C(C#N)=C/c1ccc(-c2ccccc2[N+](=O)[O-])o1	1	0	3	4	-1	/
COC(=O)c1cc(Br)c(=O)n(Cc2ccc(OC)c(OC)c2)c1	14	3	-4	1	-2	/
Cc1cccc(-n2c(SCc3cc(=O)n4ccsc4n3)nc3ccccc32)c1	53	8	23	5	92*	-13
C[C@]12CCC3C(CC=C4C[C@@H](O)CC[C@@]43C)C1CCC2[C@]1(C)CCC(=O)O1 (stereo partly drawn)	1	0	18	2	33	/
O=C(O)CC1CCC(=C(Cl)Cl)C1 (stereo not drawn)	1	0	-10	1	95*	-8
Cc1ccccc1Nc1cc2ccccc2c(=O)[nH]1	1	0	66*	0	53*	-10
Fc1ccccc1/C=N/Nc1nc(N2CCCCC2)nc(N2CCCCC2)n1	-6	-2	30	1	36	/
Cc1nn(-c2ccccn2)c2c1C(=O)C(Br)CC2 (stereo not drawn)	1	0	-9	0	100*	85*
FC(F)(F)c1ccc2c(c1)C1C=CCC1C(c1ccncc1)N2 (stereo not drawn)	0	0	14	0	88*	-7
O=C(NCCc1c[nH]c2ccccc12)/C(=C\c1cccnc1)NC(=O)c1ccco1	-5	0	2	1	61*	-2
c1ccc(-c2nc(-c3cccs3)[nH]c2-c2ccccc2)cc1	8	0	4	0	53*	8
O=C(N/N=C/c1ccccc1OCc1ccccc1Cl)c1cccnc1	16	4	-2	2	91*	-11
Cc1c(Cl)sn(-c2ccc(Cl)cc2)c1=O	43	6	94	-2	101*	100*
O=C(Cn1ncc(Cl)c(Cl)c1=O)N1CCN(Cc2ccccc2)CC1	0	1	-17	0	40	/
CC(C)N=C(NS(=O)(=O)c1ccccc1)C(Cl)(Cl)Cl	-8	-2	47	1	85*	?
O=C(COc1cccc2cccnc12)Nc1nccs1	1	0	10	-1	8	/
CN(C)/C=C/C(=O)c1ccc(Cl)c([N+](=O)[O-])c1	10	1	0	6	3	/
Cc1cc(C)n2nc(SCCOc3ccccc3F)nc2n1	6	0	-17	1	1	/
COc1ccc(CN2C(=O)c3ccccc3C(/C=N\OCc3ccc(F)cc3)C2=O)cc1 (stereo not drawn)	1	1	9	6	1	/
CC(C)OC(=O)c1cccc(C(=O)OCc2ccco2)n1	21	0	-17	2	50*	9
O=S(=O)(Nc1cccc(-c2cn3cccnc3n2)c1)c1ccc(-c2ccccc2)cc1	-1	0	13	7	1	/
SMILES	ABCG2 inh	ABCB1 block	WT yeast gro inh	RAM network inh	L major viab	Lmaj promast 1uM
CCN(CC)S(=O)(=O)c1ccc2[nH]c(=O)cc(C(=O)Nc3cccc(C(C)=O)c3)c2c1	-1	0	-12	1	-3	/
COc1cccc(CN2CCCC(CNC(=O)c3ccc(F)cc3)C2)c1OC (stereo not drawn)	0	0	8	1	-1	/
COC(=O)c1ccccc1NC(=S)NC(NC(=O)COc1ccccc1)C(Cl)(Cl)Cl (stereo not drawn)	1	0	14	3	99*	23
COc1ccccc1N1CCN(C2CCN(C(=O)c3cccc(F)c3)CC2)CC1	7	0	-7	1	82*	-17
Cc1ccc(S(=O)(=O)Cc2ccc(C(=O)N3CCc4ccccc4C3)o2)cc1	2	1	11	0	6	/
COc1cccc(C2CC(c3cccc(NS(C)(=O)=O)c3)=NN2C(=O)c2ccccc2)c1OC (stereo not drawn)	4	1	-3	4	3	/
CC(C)=N/N=C(\c1cccc([N+](=O)[O-])c1)C12CN3CN(CN(C3)C1)C2	13	0	-5	3	51*	-11
Cc1ccccc1N1CCN(c2ncnc3c2cnn3Cc2ccc(Cl)cc2)CC1	8	1	22	6	14	/
O=C1C=C(N(CCO)Cc2ccccc2)c2ccccc2C1=O	2	1	38	0	96*	-12
Cc1ccc(N2CC(C)Cn3c2nc2c3c(=O)n(CC(=O)OCc3ccccc3)c(=O)n2C)cc1C (stereo not drawn)	4	3	-1	5	59*	15
CC(OC(=O)CCc1nc2ccccc2c(=O)[nH]1)C(=O)c1ccc(C(C)(C)C)cc1 (stereo not drawn)	6	2	20	2	54*	-1
Cc1ccc(Cl)cc1N(CC(=O)Nc1cccc(N(C)S(C)(=O)=O)c1)S(C)(=O)=O	0	0	5	2	3	/
COc1ccc(NC(=O)COC(=O)CC2CC3CCC2C3)c([N+](=O)[O-])c1 (stereo not drawn)	34	1	12	2	2	/
Cc1cc(C)cc(N=Cc2ccc([N+](=O)[O-])s2)c1	-1	0	41	-1	100*	13
COCCn1c(SCCOc2ccccc2)nc2ccccc2c1=O	14	1	27	1	-4	/
c1ccc(N2CCOCCOCCOCCOCCOCC2)cc1	2	0	7	0	-7	/
CCc1cc2c(nc1CC)CCN(CC/C(C)=N/OC[C@H]1O[C@H](c3ccccc3)C=C[C@@H]1Oc1ccc(OC)cc1)C2	0	7	39	1	67*	-4
CCN(CC)CCN(C(=O)c1ccc(CN2CCCCC2)o1)C(C(=O)NC1CCCCC1)c1ccc(F)cc1 (stereo not drawn)	7	0	1	0	27	/
CCOc1ccc(NC(=O)c2ccc(NC(=S)NC3CCCCC3)cc2)cc1	-1	-1	2	3	10	/
O=[N+]([O-])c1ccc([N+](=O)[O-])c(Nc2ccc(N3CCOCC3)cc2)c1	19	2	-5	4	-1	/
CCOC(=O)c1ccccc1NC(=O)Cc1sc(-c2cccnc2)nc1-c1ccc(C)cc1	23	4	45	4	97*	-4
CC(=O)Nc1cccc(C(=O)/C=C/c2cccs2)c1	13	1	12	0	93*	-8
Nc1cccc2nc3ccccc3cc12	5	-1	40	3	101*	79*
COc1ccc(-c2nc(N)n(C(=O)c3cccs3)n2)cc1	10	-2	-6	3	-2	/
O=C(/C=C/c1ccccc1)Nc1nc(-c2ccncc2)cs1	2	1	31	1	9	/
CCOc1ccccc1OCC(=O)NCCc1ccc(S(N)(=O)=O)cc1	1	1	5	2	-9	/

High-throughput results: PubChem, several laboratories
